# Laboratory results published in paper PMC8952960 (Nature chemistry, 2021).
# Experiments:
# [1] = biological target: K351R mutant of Ku70 with Ku80 (Homo sapiens, UniProt P12956, K351R); experiment: Ku70/Ku80 heterodimerization assay, K351R mutant of Ku70; type: biochemical
# Summary of the method: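 FLAG-Ku70 (WT or K351R) HEK293T lysates were sonicated in 1% NP-40 buffer with protease inhibitors and normalised to 1.0 mg·mL⁻¹. They were treated with test compound or DMSO (1 h, 23 °C), then mixed with WT Ku80 lysate (1.0 mg·mL⁻¹, 1 h, 23 °C). Anti-FLAG co-IP (1 h, 4 °C) and four washes in 0.2% NP-40 buffer followed, with anti-HA immunoblot read-out.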
# [2] = biological target: K351 of XRCC6 (Ku70) (Homo sapiens, UniProt P12956); experiment: competitive isoTOP-ABPP, XRCC6; type: binding
# Summary of the method: (§1)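 Human cancer cell (MDA-MB-231, Ramos) soluble or membrane fractions at 1.8 mg·mL⁻¹, or live cells, were exposed to test compound or DMSO. Proteomes were then labelled with lysine probe 1 (100 µM, 1 h, 23 °C). Compound samples were clicked to light and DMSO samples to heavy TEV-biotin tags, then streptavidin-enriched, trypsinised, TEV-released and analysed by MS. R was taken as the median peptide ratio per lysine.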
# [3] = biological target: preformed Ku70-Ku80 complex (Homo sapiens, UniProt P12956); experiment: treatment of preformed Ku70-Ku80 complex; type: biochemical; settings: 1 h, 23 °C
# Summary of the method: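 Lysates of HEK293T cells co-expressing WT Ku80 with WT or K351R Ku70 were first anti-Flag co-immunoprecipitated (1 h, 4 °C). The captured complex was then exposed to test compound or DMSO at the stated concentrations (1 h, 23 °C), washed, and analysed by Western blot. Blots represent four independent experiments.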
# [4] = biological target: Ku70/Ku80 heterodimer (Homo sapiens, UniProt P12956); experiment: Ku70/Ku80 heterodimerization assay; type: biochemical; settings: pre-treatment of recombinantly expressed Ku70
# [5] = biological target: T1, K53 of GSTT2B (Homo sapiens, UniProt P0CG30); experiment: competitive isoTOP-ABPP; type: binding
# T1 sequence (P0CG30 1-244): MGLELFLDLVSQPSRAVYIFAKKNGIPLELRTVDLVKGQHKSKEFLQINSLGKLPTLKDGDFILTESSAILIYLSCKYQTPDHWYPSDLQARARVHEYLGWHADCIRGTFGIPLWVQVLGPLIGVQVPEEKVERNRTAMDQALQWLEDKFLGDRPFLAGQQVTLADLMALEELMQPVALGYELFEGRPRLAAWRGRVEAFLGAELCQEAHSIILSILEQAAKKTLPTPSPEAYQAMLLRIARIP
# Summary of the method: as §1
# [6] = biological target: T2, K404 of CPOX (Homo sapiens, UniProt P36551); experiment: competitive isoTOP-ABPP with probe P1, CPOX lysines; type: binding; settings: R ≥ 4 defines liganded
# T2 sequence (P36551 111-454): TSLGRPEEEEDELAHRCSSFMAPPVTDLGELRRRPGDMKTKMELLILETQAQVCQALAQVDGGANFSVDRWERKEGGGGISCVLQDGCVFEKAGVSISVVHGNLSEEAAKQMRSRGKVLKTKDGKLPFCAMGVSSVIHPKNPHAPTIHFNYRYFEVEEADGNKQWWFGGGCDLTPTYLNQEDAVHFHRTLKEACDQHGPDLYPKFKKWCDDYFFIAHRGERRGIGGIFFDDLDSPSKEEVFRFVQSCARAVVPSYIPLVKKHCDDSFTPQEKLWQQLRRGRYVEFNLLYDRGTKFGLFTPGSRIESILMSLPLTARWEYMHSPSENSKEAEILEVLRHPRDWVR
# Summary of the method: as §1
# [7] = biological target: T3, WT-CPOX (K404) (Homo sapiens, UniProt P36551); type: binding; settings: compounds 50 µM, 1 h; gel-ABPP
# T3 sequence (P36551 111-454): T2 sequence (P36551 111-454)
# K351 of XRCC6 (Ku70), sequence (P12956 whole entry): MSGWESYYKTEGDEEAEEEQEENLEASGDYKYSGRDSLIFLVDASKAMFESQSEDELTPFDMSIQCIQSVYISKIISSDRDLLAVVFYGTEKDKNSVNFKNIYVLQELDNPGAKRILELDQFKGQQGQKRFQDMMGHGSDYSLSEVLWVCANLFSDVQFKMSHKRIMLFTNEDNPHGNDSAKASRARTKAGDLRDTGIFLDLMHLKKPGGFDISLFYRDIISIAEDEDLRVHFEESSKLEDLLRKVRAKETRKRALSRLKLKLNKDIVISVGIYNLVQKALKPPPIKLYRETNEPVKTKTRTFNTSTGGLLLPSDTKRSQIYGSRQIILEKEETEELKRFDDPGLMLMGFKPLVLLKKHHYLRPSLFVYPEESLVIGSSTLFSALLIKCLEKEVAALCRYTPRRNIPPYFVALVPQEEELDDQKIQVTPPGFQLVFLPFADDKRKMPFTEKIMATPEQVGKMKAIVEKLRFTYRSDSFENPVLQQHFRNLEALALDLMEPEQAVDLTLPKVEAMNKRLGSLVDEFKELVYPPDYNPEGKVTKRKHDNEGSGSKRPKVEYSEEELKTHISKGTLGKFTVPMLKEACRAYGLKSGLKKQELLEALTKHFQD
# Ku70/Ku80 heterodimer, sequence (P12956 whole entry, one chain of several): as the sequence (P12956 whole entry) above
# preformed Ku70-Ku80 complex, sequence (P12956 whole entry, one chain of several): as the sequence (P12956 whole entry) above
# K351R mutant of Ku70 with Ku80, sequence (P12956 whole entry K351R): as the sequence (P12956 whole entry) above, with K351R counted along it
smiles,measurement,setting,value
O=c1[nH]c2ccccc2c(=O)o1 [Compound 11e],blockade of co-immunoprecipitation of K351R mutant of Ku70 with Ku80,[1],Neither 11e nor 33e blocked
same,liganding of K351 of XRCC6,[2],liganded
same,effect on preformed Ku70-Ku80 complex,[3],does not block
same,blockade of Ku70 co-immunoprecipitation with Ku80,[4],blocked co-immunoprecipitation with Ku80 in a concentration-dependent manner
O=C(ON1C(=O)c2ccccc2C1=O)c1cc(C(F)(F)F)cc(C(F)(F)F)c1 [Compound 12a],engagement of K53 of GSTT2B by chemical proteomics,[5],engaged
O=Cc1c(O)cc(O)cc1O [Compound 28p],R value (DMSO/compound) for K404 of CPOX,[6],3.3
same,blockade of P4 labelling of WT-CPOX,[7],partially blocked
